C8 TRAIL sens – caspase-8 TRAIL sensitization; NB7+C8 cells + TRAIL, ATPlite viability luminescence; AID 624354; inhibition (viability loss, TRAIL sensitization), % at 10 µM; hit rate 1% among 360,000;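 active means compounds causing at least 50% loss of cell viability in the single-dose screen, relative to plate controls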
FLuc inhib CS – inhibits firefly luciferase, flagging false hits in luciferase inhibition screens; P08659; ATPLite firefly luciferase biochemical luminescence, 10 min; inhibition, % at 10 µM; hit rate 1.5% among 200,000;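 active means inhibition above about 50% when tested at 10 µM, limit read from the data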
Target sequence (P08659 whole entry, looked up): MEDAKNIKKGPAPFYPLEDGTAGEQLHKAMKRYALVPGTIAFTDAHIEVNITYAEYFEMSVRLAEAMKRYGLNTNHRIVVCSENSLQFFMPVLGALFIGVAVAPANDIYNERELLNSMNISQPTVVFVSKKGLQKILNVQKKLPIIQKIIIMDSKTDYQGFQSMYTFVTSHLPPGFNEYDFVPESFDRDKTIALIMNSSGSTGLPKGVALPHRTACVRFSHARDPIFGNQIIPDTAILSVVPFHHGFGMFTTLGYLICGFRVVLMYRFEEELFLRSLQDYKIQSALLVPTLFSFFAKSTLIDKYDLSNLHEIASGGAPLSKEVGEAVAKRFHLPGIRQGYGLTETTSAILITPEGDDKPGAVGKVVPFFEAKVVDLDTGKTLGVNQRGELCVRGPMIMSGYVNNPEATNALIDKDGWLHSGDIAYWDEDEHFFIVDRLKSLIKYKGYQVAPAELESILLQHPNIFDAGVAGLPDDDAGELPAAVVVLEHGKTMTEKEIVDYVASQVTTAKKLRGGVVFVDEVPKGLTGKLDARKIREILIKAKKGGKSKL
PPC-1+TRAIL kill – compounds killing PPC-1 cancer cells with TRAIL present (potentiator screen, no TRAIL-free arm); PPC-1 cells + TRAIL, ATPLite viability luminescence; cell killing (% activity), % at 4 µM or 5 µM; hit rate 0.41% among 220,000; AID 1443;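 active means cell killing above 50% in the first pass at 4 µM, then a duplicate retest at 5 µM averaging 50% or more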;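 further: plate controls were cells with TRAIL plus DMSO for no effect and medium-only wells lacking cells for full effect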
FLuc act counter – affects firefly luciferase, flagging false hits in luciferase stimulation screens; P08659; ATPlite luciferase biochemical, luminescence, 10 min; 0 = ATP-free wells, 1 = DMSO control; activation factor at 10 µM; 200,000 tested, under 10 active;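 active means luciferase activation factor, scaled between plate controls, of at least 2 with compound at 10 µM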
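Assay system – cell-free luciferase reagent · Medium – PBS-based ATP solution · Dosing – test compounds dosed from 2 mM stocks in 100% DMSO · Timing – 10 min, room temperature · Technique – light output (luminescence) · Measure – luminescence gain marking luciferase activators · Controls – No-ATP low control, compound-free enzyme-plus-ATP high control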
Numbers without * were called inactive; x = no result shown. An excerpt weighted towards active compounds, which were near 1.5% of everything screened.

SMILES	C8 TRAIL sens	FLuc inhib CS	PPC-1+TRAIL kill	FLuc act counter
Cc1cc(C(=O)COC(=O)c2ccccc2O)c(C)n1Cc1cccs1	90*	90*	-2	0.1
CCN(CC(=O)Nc1cc(Cl)ccc1C)C(=O)CN1C(=O)NC(CC)(c2ccccc2)C1=O (centres undefined)	10	x	x	x
O=C(Nc1ccc(Br)cc1)c1cc([N+](=O)[O-])cc([N+](=O)[O-])c1	-1	x	x	x
Cc1cc(C(=O)NC2CCCCC2)c(C)n1-c1ccc(F)cc1	21	51*	6	0.5
N#CCSc1ccc(-c2nc3ccccc3[nH]2)cn1	18	58*	32	0.4
CC(=O)N1c2ccccc2N2C(c3c(C)c(C)cc(C)c3C)=NON12	-5	-1	32	1
COc1ccc(CC2C(=O)NC(C)C(=O)N(C)C3Cc4ccc(cc4)Oc4cc(ccc4O)CC(C(=O)NC(C)C(=O)NC(C)C(=O)N2C)N(C)C3=O)cc1 (centres undefined)	66*	x	x	x
COc1cccc2cc(-c3nnc(-c4ccccc4)o3)c(=O)oc12	38	91*	x	0.1
COc1ccc(NC(=O)C2=Cc3cccc(OC)c3OC2)cc1	26	55*	34	0.4
COc1ccc(-c2cnnc(N/N=C/c3ccc(O)c(O)c3)n2)cc1	11	85*	44	0.1
O=C(Cn1ncc(Cl)c(Cl)c1=O)N1CCN(Cc2ccccc2)CC1	-9	-4	19	1
CCc1cc(CNC(=O)C2CCC(=O)N(CCc3ccc(OC)cc3)C2)on1 (centres undefined)	-7	x	x	x
Cc1ccnc(NC(=O)c2ccc3c(c2)C(=O)N(CC2CCCO2)C3=O)c1 (centres undefined)	7	56*	28	0.4
Fc1ccc2nc(Nc3nc4cc5c(cc4s3)OCCO5)sc2c1	26	52*	21	0.5
CC1(C(=O)NCc2ccccc2Br)CCN1Cc1c(F)cccc1F (centres undefined)	1	x	x	x
CC(C)(C)OC(=O)N/N=C/c1cccc([N+](=O)[O-])c1	30	79*	31	0.2
O=C(Nc1ccc2c(c1)OCCO2)NC1CCCCC1	55*	71*	44	0.3
Cc1ccc(SC(C)C(=O)NCC(C)C)cc1 (centres undefined)	7	-5	23	1.1
CCC(C)(C)c1ccc(Oc2cccc(C(=O)O)c2)cc1	18	x	-4	x
O=C(CCc1ccccc1)N/N=C/c1cc(Br)ccc1O	55*	-3	16	1
c1ccc(CSc2nc3ccccc3[nH]2)cc1	26	x	24	x
CCCOc1ccc(-c2nnc(N)s2)cc1	38	60*	-7	0.4
COc1ccc(C(=O)Nc2nc3ccccc3[nH]2)cc1OC	6	29	20	0.7
Cc1cc(C(=O)N/N=C/c2c(C)nn(-c3ccccc3)c2Cl)n[nH]1	32	x	5	x
N/C(=N\N=C\c1ccc2c(c1)OCO2)c1nonc1N	40	78*	19	0.2
SMILES	C8 TRAIL sens	FLuc inhib CS	PPC-1+TRAIL kill	FLuc act counter
CCOC(=O)c1c(C)[nH]c(/C(C)=N/O)c1C	39	-1	14	1
Cc1ccc([N+](=O)[O-])cc1NC(=O)c1ccc2c(c1)OCO2	11	-4	6	1
CC1=NN(c2ccccc2)C(=O)C1=Cc1ccccc1	0	x	x	x
O=C(NC(=S)Nc1ccccc1)c1ccc(-c2ccccc2)cc1	-10	9	54*	0.9
COCCNC(=O)Cn1cc2c(n1)CCC(C)C2 (centres undefined)	22	-4	32	1
CCN1CCN(CCCNC(=O)c2ccc3c(c2)NC(=O)/C(=C\c2cccc(C)c2)S3)CC1	70*	x	x	x
COc1cccc2c1OCC(C(=O)OCc1cccnc1)=C2	8	-3	9	1
COc1cccc(NC(=O)CN2CCN(S(=O)(=O)c3ccc(C(C)C)cc3)CC2)c1	-1	-2	3	1
NC(=O)c1ccccc1N/C=C/C(=O)c1cccs1	58*	85*	30	0.2
Cc1nc(-c2cccc(NC(=O)c3ccc(-n4cccn4)cc3)c2)cs1	10	x	x	x
Cc1ccc(C(=O)NC2CCCCCCC2)c(Cl)c1	61*	x	x	x
CN(C)C(=O)OCC1COc2ccccc2O1 (centres undefined)	2	x	0	x
COC(OC)c1ccc(C#N)c(=O)[nH]1	-5	-3	-2	1
Cc1ccc(NC(=O)CSc2nc3ccc(Nc4nc(N5CCOCC5)nc(N5CCOCC5)n4)cc3s2)cc1	55*	x	x	x
O=[N+]([O-])c1cc(S(=O)(=O)Oc2ccccc2)ccc1Cl	58*	x	x	x
COc1ccc(-c2nc3ccccc3c(=O)o2)cc1OC	7	10	-7	0.9
O=C1CC(c2ccc3c(c2)OCO3)Sc2nc3ccccc3n21 (centres undefined)	31	69*	-8	0.3
CCC1CCCCN1Cc1nc(Cc2ccccc2Cl)no1 (centres undefined)	85*	x	0	x
CCc1ccc(NC(=O)c2noc3c2CCCCC3)cc1	20	10	6	0.9
O=C(CC1NCCNC1=O)Nc1ccc2c(c1)OCO2 (centres undefined)	-9	1	8	1
O=C(NC(=S)N1CCc2ccccc21)c1ccccc1	51*	52*	8	0.5
COc1ccc(C(=O)Nc2cccc(-c3ccc(N4CCOCC4)nn3)c2)cc1OC	64*	x	x	x
O=C(Nc1cccnc1)c1ccc(Cl)c(S(=O)(=O)N2CCCCC2)c1	7	x	x	x
COc1ccc(C(=O)Nc2ccnn2C2CCN(C(=O)c3cc(C)on3)CC2)cc1	-20	x	x	x
CCc1ccc(-c2cn3nc(C)c(C)nc3n2)cc1	56*	84*	x	0.2
SMILES	C8 TRAIL sens	FLuc inhib CS	PPC-1+TRAIL kill	FLuc act counter
Cc1ccccc1/C(N)=N/OC(=O)c1cccs1	-11	69*	22	0.3
Cc1csc(NC(=O)c2ccc(C)o2)n1	7	32	15	0.7
Cn1c(=O)c2cc(S(=O)(=O)Nc3cc(C(=O)O)cc(C(=O)O)c3)ccc2n(C)c1=O	-6	-1	5	1
COc1cccc2c1OCC(C(=O)O)C2 (centres undefined)	-14	-4	13	1
COc1cc(OC)c2c(=O)cc(-c3cccnc3)oc2c1	5	x	32	x
CCC(=O)N1CCc2cc(S(=O)(=O)NC(C(=O)NC3CCCc4ccccc43)C(C)C)ccc21 (centres undefined)	8	0	62*	1
Cc1ccccc1NC(=O)CCN1CCCCCC1	-10	x	x	x
CCCN(CC(=O)Nc1ccccc1C)C(=O)CCl	91*	-2	36	1
COc1ccc(NC(=O)CSc2nc3[nH]ncc3c(=O)n2-c2ccccc2OC)cc1OC	-16	-1	71*	1
CCCCCCCC[n+]1cccc2c3ccccc3ccc21	59*	-7	44	1.1
O=C(/C=C/Sc1ccccc1)c1ccc(Cl)cc1	17	61*	23	0.4
CCc1nnc(NC(=O)c2nc(S(=O)(=O)Cc3ccc(C)cc3)ncc2Cl)s1	95*	x	x	x
O=S1(=O)C=C(Sc2nnc(-c3ccccc3)o2)c2ccccc21	73*	2	21	1
